The record followed here is ChEMBL document CHEMBL1133115, “Synthesis, biological evaluation, and conformational analysis of A-ring diastereomers of 2-methyl-1,25-dihydroxyvitamin D(3) and their 20-epimers: unique activity profiles depending on the stereochemistry of the A-ring and at C-20” (2000).

Molecules are shown by their SMILES. “And” between values parts separate entries of the source, which are not always exact repeats. Equal entries are not always repeated.

The species named for test [1] is Rattus norvegicus. The test can be described thus: evaluated for increasing effect of serum calcium level in normal rats(Ca). It is filed as functional. The method, boiled down: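 Normal male Sprague-Dawley rats were used to measure elevation of serum calcium level. Potency is expressed relative to 1α,25-dihydroxyvitamin D3, which is set at 100.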
Test [2] relates to HL-60. Briefly: Differentiation inducing effect on HL-60 cells. It is filed as functional, Homo sapiens. The method, boiled down: (§1)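 Line 1 is binding to bovine thymus vitamin D receptor. Lines 3 and 6 are differentiation induction in HL-60 cells.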
The species entered for test [3] is Rattus norvegicus. The test can be described thus: Bone calcium-mobilizing (BCM) activity at 260 pmol/day *7day in vitamin D deficient rats on a low-calcium diet ([…]). It is filed as functional. The method, boiled down: (§2)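 Vitamin D-deficient rats on a low-calcium diet were given the analogue intraperitoneally once daily for 7 consecutive days during the last week, in propylene glycol/ethanol (95:5). Controls received vehicle only. Serum calcium (mg/100 mL) was measured 24 h after the last dose, with 5-6 rats/group. Results are mean ± SEM, compared with control by Student's t-test.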

For test [4], the species on record is Rattus norvegicus. The test can be described thus: Bone calcium-mobilizing (BCM) activity at 500 pmol/day/7days in vitamin D deficient rats on a low calcium diet (0.02% Ca). It counts as functional. The method, boiled down:
as §2

Test [5] concerns the target T1, Vitamin D3 receptor (Bos taurus) (UniProt Q28037).
T1 sequence (whole entry): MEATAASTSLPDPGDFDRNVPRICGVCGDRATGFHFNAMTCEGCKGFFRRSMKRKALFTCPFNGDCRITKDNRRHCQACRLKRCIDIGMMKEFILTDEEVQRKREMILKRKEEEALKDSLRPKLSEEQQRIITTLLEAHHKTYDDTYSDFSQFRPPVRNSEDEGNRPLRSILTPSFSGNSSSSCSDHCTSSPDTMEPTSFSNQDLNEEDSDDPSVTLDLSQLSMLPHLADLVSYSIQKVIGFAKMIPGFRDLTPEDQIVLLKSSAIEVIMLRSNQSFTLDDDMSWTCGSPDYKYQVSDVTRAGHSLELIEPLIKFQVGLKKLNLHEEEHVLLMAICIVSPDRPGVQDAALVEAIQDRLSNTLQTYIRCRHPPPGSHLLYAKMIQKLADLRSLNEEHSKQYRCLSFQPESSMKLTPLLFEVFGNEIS
Briefly: Binding affinity for bovine thymus vitamin D3 receptor. The method, boiled down: as §1

Test [6] is filed under the species Rattus norvegicus. The test can be described thus: Bone Calcium-Mobilizing (BCM) activity (260 pmol/day/7 days) in Vitamin D-Deficient Rats on a Low-Calcium Diet (0.02% Ca diet). It counts as functional. The method in brief:
as §2

The species named for test [7] is Rattus norvegicus. The test can be described thus: Bone Calcium-Mobilizing (BCM) activity (260 pmol/day/7 days) in Vitamin D-Deficient Rats on a Low-Calcium Diet. It is filed as functional. The method in brief:
as §2

Test [8] relates to Vitamin D-binding protein (Bos taurus). The test can be described thus: Binding affinity for calf serum vitamin D-binding protein.
Test [9] has as its system HL-60. The test can be described thus: evaluated for differentiation inducing effect on HL-60 cells, relative potency with respect to 1-alpha, 25-Dihydroxyvitamin D3. It counts as functional, Homo sapiens. The method in brief: as §1

Regarding `C=C1/C(=C\C=C2/CCC[C@]3(C)[C@@H]([C@H](C)CCCC(C)(C)O)CC[C@@H]23)C[C@@H](O)[C@H](C)[C@@H]1O` (stereo in doubt; form 1), the results for the Relative potency in the test filed under Rattus norvegicus [1] and in the test with HL-60 [2] were 400 and 200, respectively. In addition, the “BCM serum Ca” value in the test filed under Rattus norvegicus [3] is below 6 mg 100ml-1.

For `C=C1/C(=C\C=C2/CCC[C@]3(C)[C@@H]([C@H](C)CCCC(C)(C)O)CC[C@@H]23)C[C@@H](O)[C@@H](C)[C@@H]1O` (stereo in doubt; form 1), the Relative potency in the test listed under Rattus norvegicus [1] is listed as 115; in the test with HL-60 [2] it was 2600. The “BCM serum Ca” value in the test filed under Rattus norvegicus [3] stood at 4.6 mg 100ml-1; in the test filed under Rattus norvegicus [4] it was 4.4 mg 100ml-1.

As to `C=C1/C(=C\C=C2/CCC[C@]3(C)[C@@H]([C@H](C)CCCC(C)(C)O)CC[C@@H]23)C[C@@H](O)C[C@@H]1O` [CALCITRIOL], the Relative potency (in the test listed under Rattus norvegicus [1]; with HL-60 [2]; in [5]) was 100 each time. Moreover, the “BCM serum Ca” value was below 5.5 mg 100ml-1 in the test listed under Rattus norvegicus [3]; 6.8 mg 100ml-1 in the test filed under Rattus norvegicus [6]; <5.5 mg 100ml-1 and <5.4 mg 100ml-1 and <6 mg 100ml-1 and <6.1 mg 100ml-1 in the test filed under Rattus norvegicus [7].

As to `C=C1/C(=C\C=C2/CCC[C@]3(C)[C@@H]([C@@H](C)CCCC(C)(C)O)CC[C@@H]23)C[C@H](O)[C@@H](C)[C@@H]1O` (stereo in doubt; form 1) [listing 1 of 2 here], the Relative potency in the test with HL-60 [2] stood at 6. The “BCM serum Ca” value is reported as 4.4 mg 100ml-1 in the test filed under Rattus norvegicus [3] and 4.3 mg 100ml-1 in the test filed under Rattus norvegicus [4].

Turning to `C=C1/C(=C\C=C2/CCC[C@]3(C)[C@@H]([C@@H](C)CCCC(C)(C)O)CC[C@@H]23)C[C@H](O)[C@@H](C)[C@@H]1O` (stereo in doubt; form 2) [listing 1 of 2 here], the Relative potency in [8] came to 21; in [5] it was 0.3.

On to `C=C1/C(=C\C=C2/CCC[C@]3(C)[C@@H]([C@@H](C)CCCC(C)(C)O)CC[C@@H]23)C[C@H](O)[C@@H](C)[C@@H]1O` (stereo in doubt; form 1) [listing 2 of 2 here], for which the figures for the Relative potency in test [8] and in test [5] were below 0.3 and below 0.1, respectively.

Consider `C=C1/C(=C\C=C2/CCC[C@]3(C)[C@@H]([C@@H](C)CCCC(C)(C)O)CC[C@@H]23)C[C@H](O)[C@@H](C)[C@H]1O` (stereo in doubt; form 2) [listing 1 of 2 here], for which the Relative potency in the test on HL-60 [2] amounted to 3. Besides, the “BCM serum Ca” value in the test filed under Rattus norvegicus [3] came out at 4.1 mg 100ml-1; in the test filed under Rattus norvegicus [4], 3.8 mg 100ml-1.

As to `C=C1/C(=C\C=C2/CCC[C@]3(C)[C@@H]([C@@H](C)CCCC(C)(C)O)CC[C@@H]23)C[C@H](O)[C@@H](C)[C@H]1O` (stereo in doubt; form 2) [listing 2 of 2 here], the Relative potency in test [8] came out at 1300; in [5], 0.8.

For the compound `C=C1/C(=C\C=C2/CCC[C@]3(C)[C@@H]([C@@H](C)CCCC(C)(C)O)CC[C@@H]23)C[C@H](O)[C@@H](C)[C@H]1O` (stereo in doubt; form 1) [listing 1 of 2 here], the Relative potency in the test listed under Rattus norvegicus [1] came out at 19; in the test on HL-60 [2], 190. Besides, the “BCM serum Ca” value in the test filed under Rattus norvegicus [3] and in the test listed under Rattus norvegicus [4] was 4.4 mg 100ml-1 each time.

For the compound `C=C1/C(=C\C=C2/CCC[C@]3(C)[C@@H]([C@H](C)CCCC(C)(C)O)CC[C@@H]23)C[C@@H](O)[C@H](C)[C@H]1O` (stereo in doubt; form 2), the Relative potency with HL-60 [2] came to 1. For the same compound, the “BCM serum Ca” value in the test listed under Rattus norvegicus [3] is 4.4 mg 100ml-1; in the test listed under Rattus norvegicus [4] it was 4.3 mg 100ml-1.

Turning to `C=C1/C(=C\C=C2/CCC[C@]3(C)[C@@H]([C@H](C)CCCC(C)(C)O)CC[C@@H]23)C[C@H](O)[C@H](C)[C@@H]1O` (stereo in doubt; form 1), the “BCM serum Ca” value in the test listed under Rattus norvegicus [3] is 4.2 mg 100ml-1; in the test filed under Rattus norvegicus [4], 4.1 mg 100ml-1.

On to `C=C1/C(=C\C=C2/CCC[C@]3(C)[C@@H]([C@@H](C)CCCC(C)(C)O)CC[C@@H]23)C[C@H](O)[C@@H](C)[C@H]1O` (stereo in doubt; form 1) [listing 2 of 2 here], for which the Relative potency in [8] was below 0.3; in test [5], 7.

Consider `C=C1/C(=C\C=C2/CCC[C@]3(C)[C@@H]([C@@H](C)CCCC(C)(C)O)CC[C@@H]23)C[C@H](O)[C@@H](C)[C@@H]1O` (stereo in doubt; form 2) [listing 2 of 2 here], for which the Relative potency in the test with HL-60 [2] is 1.5. In addition, the “BCM serum Ca” value is below 5.2 mg 100ml-1 in the test listed under Rattus norvegicus [3] and below 5.4 mg 100ml-1 in the test listed under Rattus norvegicus [4].

For `C=C1/C(=C\C=C2/CCC[C@]3(C)[C@@H]([C@H](C)CCCC(C)(C)O)CC[C@@H]23)C[C@H](O)[C@H](C)[C@@H]1O` (stereo in doubt; form 2), the Relative potency in the test filed under Rattus norvegicus [1] was determined as 144; in the test with HL-60 [2], 730. Further, the results for the “BCM serum Ca” value in the test listed under Rattus norvegicus [3] and in the test listed under Rattus norvegicus [4] were below 4.6 mg 100ml-1 and 4.6 mg 100ml-1, respectively.

With `C=C1/C(=C\C=C2/CCC[C@]3(C)[C@@H]([C@H](C)CCCC(C)(C)O)CC[C@@H]23)C[C@@H](O)[C@H](C)[C@@H]1O` (stereo in doubt; form 2), the Relative potency in the test filed under Rattus norvegicus [1] is given as 655; in the test with HL-60 [2] it was 59000. The “BCM serum Ca” value in the test listed under Rattus norvegicus [3] is below 5.8 mg 100ml-1; in the test filed under Rattus norvegicus [4] it was below 7.8 mg 100ml-1.

For `C=C1/C(=C\C=C2/CCC[C@]3(C)[C@@H]([C@H](C)CCCC(C)(C)O)CC[C@@H]23)C[C@@H](O)[C@@H](C)[C@H]1O` (stereo in doubt; form 2), the Relative potency with HL-60 [2] came to 1.5. The “BCM serum Ca” value is on record as below 5 mg 100ml-1 in the test filed under Rattus norvegicus [3] and below 4.9 mg 100ml-1 in the test filed under Rattus norvegicus [4].

On to `C=C1/C(=C\C=C2/CCC[C@]3(C)[C@@H]([C@H](C)CCCC(C)(C)O)CC[C@@H]23)C[C@H](O)[C@H](C)[C@H]1O` (stereo in doubt; form 1), for which the Relative potency in the test with HL-60 [2] is listed as 1. In addition, the “BCM serum Ca” value was 4.3 mg 100ml-1 in the test filed under Rattus norvegicus [3] and 4.4 mg 100ml-1 in the test filed under Rattus norvegicus [4].

Regarding `C=C1/C(=C\C=C2/CCC[C@]3(C)[C@@H]([C@H](C)CCCC(C)(C)O)CC[C@@H]23)C[C@H](O)[C@H](C)[C@H]1O` (stereo in doubt; form 2), the Relative potency in the test with HL-60 [2] stood at 0.5. Also, the “BCM serum Ca” value in the test filed under Rattus norvegicus [3] and in the test filed under Rattus norvegicus [4] was 3.9 mg 100ml-1 throughout.

Take `C=C1/C(=C\C=C2/CCC[C@]3(C)[C@@H]([C@H](C)CCCC(C)(C)O)CC[C@@H]23)C[C@@H](O)[C@H](C)[C@H]1O` (stereo in doubt; form 1): in the test with HL-60 [2], the Relative potency stood at 3. The “BCM serum Ca” value came out at 4.8 mg 100ml-1 in the test filed under Rattus norvegicus [3] and 4.7 mg 100ml-1 in the test listed under Rattus norvegicus [4].

In the case of `C=C1/C(=C\C=C2/CCC[C@]3(C)[C@@H]([C@H](C)CCCC(C)(C)O)CC[C@@H]23)C[C@@H](O)[C@@H](C)[C@H]1O` (stereo in doubt; form 1), the Relative potency in the test with HL-60 [9] is reported as 1. The “BCM serum Ca” value in the test filed under Rattus norvegicus [3] is 4.9 mg 100ml-1; in the test listed under Rattus norvegicus [4], 5 mg 100ml-1.

On to `C=C1/C(=C\C=C2/CCC[C@]3(C)[C@@H]([C@H](C)CCCC(C)(C)O)CC[C@@H]23)C[C@@H](O)[C@@H](C)[C@@H]1O` (stereo in doubt; form 2), for which the Relative potency is recorded as 2 in the test listed under Rattus norvegicus [1] and 10 in the test on HL-60 [2]. Besides, the “BCM serum Ca” value is on record as 4.1 mg 100ml-1 in the test listed under Rattus norvegicus [3] and below 5 mg 100ml-1 in the test filed under Rattus norvegicus [4].
